# Screening data as filed in PubChem.
# RORa activator = activators of orphan receptor RORA, primary screen, cell-based, luminescence | Nuclear receptor ROR-alpha (Homo sapiens), P35398 | CHO-K1 Gal4-RORA LBD luciferase reporter; percent increase over mock-subtracted basal signal | activation, % at 10 µM | 65,000 compounds, 1.5% hits | AID 560, 2006;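 active means activation above the mean of all tested compounds plus 3 SD, cut at about 49% in these data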;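 further: 0% = DMSO-treated RORA cells and 100% = added signal equal to DMSO minus mock-transfected cells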
# SF1 activator = activators of human SF-1, primary screen, cell-based, CHO-K1, Gal4-SF-1 LBD, luciferase luminescence. 65,000 compounds, 1.9% hits. activation, % at 10 µM. CHO-K1 Gal4-SF-1 LBD luciferase reporter; % increase over DMSO SF-1-specific signal. Steroidogenic factor 1 (Homo sapiens), Q13285. AID 522, 2006;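 active means activation above the mean activation of all tested compounds plus 3 SD, cut at about 50% in these data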
#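 Test system: transient Gal4-SF-1 LBD reporter, CHO-K1; Amount: 4,000 CHO-K1 cells per well; Doses: 10 µM only; Timing: compound exposure 20 h at 37 °C; Signal: luciferase light emission; Read-out basis: percent activation relative to DMSO median and mock-transfected background; Control set: DMSO negative control and −SF1 background wells; Replicates: one test per compound.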
# D1 mod = D1 CRE-luciferase signal change, two-sided – cell-based, HEK293 D1, dopamine EC30, D1 allosteric modulator project, primary screen | 58,000 compounds, 5.9% hits | D(1A) dopamine receptor (Homo sapiens), P21728 | dopamine EC30 potentiation; actives deviate in either direction | B-score at 10 µM;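 active means luminescence count or its row- and column-corrected plate score outside the 99.7% band of the plate's sample wells, on either side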
# HePTP inhibitor = inhibitors of human HePTP phosphatase, primary screen, biochemical, absorbance, leukemia target; Tyrosine-protein phosphatase non-receptor type 7 (Homo sapiens), P35236; recombinant HePTP phosphatase activity, OD absorbance; inhibition, % at 20 µM; 110,000 compounds, 0.64% hits; AID 521, 2006; in the data active means inhibition above about 50%;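 further: plate controls were vehicle for no effect and reference inhibitor for full effect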
# Target sequence (P35236 whole entry, looked up): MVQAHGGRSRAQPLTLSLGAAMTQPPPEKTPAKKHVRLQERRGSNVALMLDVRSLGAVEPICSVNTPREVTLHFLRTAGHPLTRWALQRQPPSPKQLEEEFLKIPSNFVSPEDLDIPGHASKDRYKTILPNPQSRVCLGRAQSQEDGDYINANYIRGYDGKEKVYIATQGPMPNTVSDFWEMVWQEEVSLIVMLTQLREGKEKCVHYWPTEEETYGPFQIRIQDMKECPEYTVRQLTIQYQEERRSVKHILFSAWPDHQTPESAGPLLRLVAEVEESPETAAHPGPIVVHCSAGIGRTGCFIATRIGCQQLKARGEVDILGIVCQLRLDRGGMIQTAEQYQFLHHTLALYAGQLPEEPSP
# M1 ag = M1 muscarinic receptor agonists, primary screen, CHO-M1 cells, Fluo-4 calcium, agonist mode | Muscarinic acetylcholine receptor M1 | B-score at 10 µM | Fluo-4 calcium fluorescence; hits give high values | 64,000 compounds, 3% hits;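 active means fluorescence rise, raw or as B-score row- and column-corrected plate score, outside the 99.7% band of its plate's samples, either direction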
# M1 antagonist = antagonists of rat M1 muscarinic receptor. Muscarinic acetylcholine receptor M1 (Rattus norvegicus), P08482. CHO-M1 cells, Fluo-4 calcium, ACh EC80 antagonist mode; hits give low values. B-score at 10 µM. 64,000 compounds, 3.4% hits. AID 628, 2007;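 active means calcium fluorescence response, raw or row-and-column corrected B-score, differing from the plate sample mean either way at a set confidence level, mostly lower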
# D1 mod confirm = D1 receptor positive allosteric modulators, retest, confirmation, cell-based, HEK293 D1, CRE-luciferase, duplicate; luminescence at 10 µM; 2,200 compounds, 88% hits; dopamine EC30 potentiation; hits give high values; AID 642, 2007; shares compounds with D1 mod;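 active means luminescence in either of two replicates above the same-plate mean plus 3 SD of the low-dose dopamine control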
# D1 no dopamine = D1 receptor agonism without dopamine, confirmation, mechanism study for D1 allosteric modulator project, cell-based, HEK293 D1, CRE-luciferase, secondary assay 1; shares compounds with D1 mod; luminescence, no dopamine; hits give high values; luminescence at 10 µM; 1,900 compounds, 0.8% hits; in the data active means luminescence above about 3900
# Isoprot counter = alters isoproterenol CRE-luciferase response in HEK293 cells; shares compounds with D1 mod; HEK293 D1 CRE-luciferase, isoproterenol EC30 counter-screen; calls only at 10 µM; 2,200 compounds, 63% hits;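 active means luminescence in either replicate above plate mean of wells with a partly effective reference agonist dose plus 3 SD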;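 further: isoproterenol raises cAMP through native beta-adrenoceptor Gs so signal bypasses D1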
# The depositor's hits bear a star; i = inactive; . = no result shown; + = active, no number. The list is not random: actives were taken first. Their share in the collection is about 8.2%.
SMILES,RORa activator,SF1 activator,D1 mod,HePTP inhibitor,M1 ag,M1 antagonist,D1 mod confirm,D1 no dopamine,Isoprot counter
CCCC(C)NS(=O)(=O)c1ccccc1[N+](=O)[O-] (stereo not drawn),.,.,.,8,.,.,.,.,.
CCOC(=O)c1c(NC(C)=O)sc2c1CCC(C)C2 (stereo not drawn),.,.,.,-8,.,.,.,.,.
O=C(COC(=O)CCc1c[nH]c(=O)[nH]1)Nc1ccccc1,-16,14,0.034,-2,-0.061,0.056,.,.,.
Cc1ccc(C(=O)Nc2nc(-c3ccc(F)cc3)cs2)cc1,.,.,.,8,.,.,.,.,.
COC(=O)c1ccsc1NC(=O)C1=COCCO1,4,-3,9.1*,5,-0.21,0.079,17084*,1496,+
CC(=O)Nc1ccc(S(=O)(=O)N(C2=NCC(C)S2)c2ccccc2)cc1 (stereo not drawn),-7,-22,19*,0,0.34,-0.0099,5700,1632,i
COc1ccc(Cn2nnc3c(=O)[nH]c(C4CCCN(C(=O)c5ccccc5)C4)nc32)cc1 (stereo not drawn),-9,10,4.3*,-6,0.32,-0.052,10456*,1612,i
Cc1ccc(C(=O)Nc2ccc(N(C)C)cc2)o1,.,.,.,-8,.,.,.,.,.
Cc1ccc(Nc2nc(-c3ccc([N+](=O)[O-])cc3)cs2)cc1C,.,.,.,13,.,.,.,.,.
O=C(Cc1c[nH]c2ccccc12)Nc1nc2ccccc2[nH]1,1,20,-1.3,-13,0.94,0.31,.,.,.
CCc1cccc(CC)c1NC(=O)c1cc(Cl)ccc1[N+](=O)[O-],.,.,.,5,.,.,.,.,.
Cc1ccc(-c2nc3cc(Cl)cc(Cl)c3o2)cc1NC(=O)c1ccc2c(c1)OCCO2,.,.,.,5,.,.,.,.,.
CCOCC(=O)Nc1nnc(Cc2ccc(OC)c(OC)c2)s1,-10,27,7.8*,3,1.6,-0.8,12160*,.,+
CCCCn1c(N)c(N(CCC(C)C)C(=O)CSc2nnc(C)s2)c(=O)[nH]c1=O,-6,0,0.1,8,-0.16,-0.38,.,.,.
CCCCCCN1Cc2ccccc2C1,-1,-2,-0.96,1,-1.9,-0.51,.,.,.
FC(F)(F)c1cccc(-c2ccc(-c3csnn3)o2)c1,8,8,24*,2,-0.0034,-0.0059,5424,1700,i
O=S(=O)(c1cccs1)N1CN(Cc2cccs2)c2nc3ccccc3nc21,-9,22,3.8*,-7,0.068,-0.32,15624*,1724,+
CCCn1c(=O)c2ccccc2n2c(SCc3nc4ccccc4s3)nnc12,42,70*,6.7*,-1,1.8,0.12,7964*,1868,i
CCOC(=O)c1cc(-c2ccc(C)o2)nn1CCC#N,-17,-4,5.6*,2,1.3,-0.02,19640*,1728,+
COc1ccc(CN2CCC(CNC(=O)NC3CCCCC3)CC2)cc1,-2,4,0.087,5,0.33,-0.32,.,.,.
CCC(=O)Nc1nc2cc(OC)ccc2s1,14,1,-1.6,11,0.14,0.23,.,.,.
O=C(CSc1nc2ccccc2s1)N=Nc1c(O)n(CN2CCCC2)c2ccccc12,.,.,.,-24,.,.,.,.,.
O=C(CCn1nc(-c2ccc(Cl)cc2)ccc1=O)NCCCN1CCCCCC1,1,4,.,5,0.28,-1.1,.,.,.
COc1cccc(-c2nn3c(-c4ccccn4)nnc3s2)c1,-4,1,.,6,2.5,-0.19,.,.,.
CCCOc1ccccc1NC(=O)c1ccc(N)cc1,18,-2,3*,3,-0.35,-1.1,7556*,1560,i
SMILES,RORa activator,SF1 activator,D1 mod,HePTP inhibitor,M1 ag,M1 antagonist,D1 mod confirm,D1 no dopamine,Isoprot counter
FC(F)(F)C(F)(F)C(F)(F)c1nnc2ccc(N3CCOCC3)nn12,-1,-8,11*,-9,1,0.82,18088*,1648,+
CCn1cc(C(=O)NCCCN(C)c2ccccc2)c(=O)c2cc(S(=O)(=O)N(C)C)ccc21,20,1,5.6*,-2,0.022,-0.17,8908*,1440,+
COc1cccc(-c2nn3c(-c4cc(C)[nH]n4)nnc3s2)c1,-16,-23,3.4*,1,1,-0.41,6292*,2016,i
c1ccc(C2=Nn3c(nnc3-c3ccncc3)SC2)cc1,-24,14,2.9*,3,0.77,0.96,9856*,1576,i
CCOC(=O)N1CC=C2C(C#N)=C(N)C(C#N)(C#N)[C@H](c3ccc(OC(C)C)c(OCC)c3)[C@H]2C1,0,-30,0.13,-8,-1.2,0.69,.,.,.
O=C(NCc1cccnc1)c1ccc(Br)o1,.,.,.,-3,.,.,.,.,.
C/C(Cl)=C/Cn1c(SC(C)C)nc2c1c(=O)[nH]c(=O)n2C,-11,-6,32*,6,-0.66,-1.4,17228*,1588,+
COc1cc2c(cc1OC)C(C)N(C(=O)c1cc3n(n1)C(C(F)(F)F)CC(c1ccco1)N3)CC2 (stereo not drawn),13,3,6*,16,-0.2,-0.097,12888*,1708,+
CC(C)C1Cc2c(C#N)c(N)n(C)c(=S)c2CO1 (stereo not drawn),-8,4,9.8*,5,0.82,0.46,11952*,1676,+
CN(C)c1ccc(C2N(c3cccc(Cl)c3)C(=O)C3CCCN32)cc1 (stereo not drawn),-9,-1,-0.13,-1,-0.16,0.19,.,.,.
CCC(C)Sc1nc2c(c(=O)[nH]c(=O)n2C)n1CCc1ccccc1 (stereo not drawn),0,0,21*,.,0.29,0.01,20608*,1572,+
CCOc1ccc(C(=O)NCC(=O)OC(C)C(=O)NCc2ccco2)cc1OCC (stereo not drawn),-14,-1,6*,1,-1.2,0.58,5900,.,+
CCC(=O)n1nc(-c2cccnc2)nc1NCc1ccc(OC)cc1,-10,-2,11*,8,0.4,-0.048,7416*,1672,i
Cc1ccc(NC(=O)c2cccc(OCc3c(C)noc3C)c2)c(C)c1,5,15,4.6*,-1,-0.012,-0.43,5064,1592,i
COc1ccc(-c2nn(C)c(=O)c3ccccc23)cc1NC(=O)Cn1nc(C)c2ccccc2c1=O,-12,4,8.6*,-6,3.2,0.29,19816*,1720,+
CCCCOc1ccc(C(O)(CCC)CCN2CCOCC2)cc1 (stereo not drawn),4,-10,-1.2,.,0.015,-1.6,.,.,.
